# Compound activity deposited in PubChem BioAssay by several laboratories.
# In the library only some 5.3% were active in any assay of this set; here they are far more common.
# NALP3 yeast inh: blocks the NALP3 inflammasome reconstituted in yeast; Yeast reconstituted NLRP3/ASC/caspase-1, beta-gal luminescence, 24 h; inhibition, % at 10 µM; 330,000 tested, 0.39% active;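 active means inhibition of 50% or more; inactive means inhibition below 50%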;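 further: plate controls were induced DMSO wells for no effect and uninduced yeast grown without galactose for full effect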
# Beta cell apopt: beta cell apoptosis inhibition; INS-1E cytokine-induced death, ATP luminescence, 48 h; percent of positive-control rescue, neutral wells zero; protection from apoptosis, % (concentration not given with the values); 300,000 tested, 0.8% active; AID 435005;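 active means Every replicate reaches about 75%, or at least half do and their mean reaches it too, limit read from the data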;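 further: 0% = cytokine-treated negative control wells and 100% = positive control rescue; higher means more ATP so stronger rescue from cytokine killing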
# Calb FLC: C. albicans growth modulation with fluconazole | C. albicans CaCi-2 + fluconazole, Alamar Blue growth, 48 h | growth inhibition, % (test concentration not listed) | 300,000 tested, 0.57% active | AID 1979;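 active means growth inhibition above about 58% in most replicates, limit read from the data, passing the limit was not always enough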;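 further: all wells also contain fluconazole at 8 µg/ml as a sub-toxic cotreatment; 0% = median of DMSO wells and 100% = median of geldanamycin control wells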
# Mdm2-MdmX inh: human Mdm2/MdmX binding inhibition; SaOS-2 split-luciferase Mdm2/MdmX complementation, luminescence; inhibition, % at 8 µM; O15151+Q00987; 330,000 tested, 3% active;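 active means inhibition of at least 50% at 8 µM in the primary screen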
# Target sequence (O15151 whole entry, looked up): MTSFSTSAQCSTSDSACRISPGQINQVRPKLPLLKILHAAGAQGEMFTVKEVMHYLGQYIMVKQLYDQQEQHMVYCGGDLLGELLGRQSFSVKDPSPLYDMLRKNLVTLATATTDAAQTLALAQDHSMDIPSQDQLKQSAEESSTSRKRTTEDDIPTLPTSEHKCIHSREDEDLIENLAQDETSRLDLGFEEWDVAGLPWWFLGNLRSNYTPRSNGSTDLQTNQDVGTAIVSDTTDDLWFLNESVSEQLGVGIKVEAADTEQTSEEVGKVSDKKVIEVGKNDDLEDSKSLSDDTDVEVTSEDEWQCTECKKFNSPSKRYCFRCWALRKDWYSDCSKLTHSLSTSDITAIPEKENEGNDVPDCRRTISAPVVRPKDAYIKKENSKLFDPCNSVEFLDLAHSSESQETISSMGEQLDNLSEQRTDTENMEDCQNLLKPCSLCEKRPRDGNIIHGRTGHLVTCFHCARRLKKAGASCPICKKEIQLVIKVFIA
# Target sequence (Q00987 whole entry, looked up): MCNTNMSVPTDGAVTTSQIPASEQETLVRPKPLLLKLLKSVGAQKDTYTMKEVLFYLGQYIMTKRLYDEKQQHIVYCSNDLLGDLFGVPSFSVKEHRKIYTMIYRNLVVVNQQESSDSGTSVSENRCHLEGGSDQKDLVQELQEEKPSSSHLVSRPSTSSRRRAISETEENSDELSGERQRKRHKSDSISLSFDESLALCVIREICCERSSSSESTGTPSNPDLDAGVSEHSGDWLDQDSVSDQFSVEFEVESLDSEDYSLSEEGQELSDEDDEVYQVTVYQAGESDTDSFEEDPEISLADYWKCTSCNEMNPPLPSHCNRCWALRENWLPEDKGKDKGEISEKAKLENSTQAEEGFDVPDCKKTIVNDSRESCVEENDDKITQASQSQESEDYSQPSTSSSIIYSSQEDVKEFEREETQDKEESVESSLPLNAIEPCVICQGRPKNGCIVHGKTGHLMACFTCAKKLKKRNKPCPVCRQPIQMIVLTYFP
# CSC inhib: blocks cancer stem cells. cancer stem cell-like cells viability, luminescence. inhibition, % at 7.5 µM. 300,000 tested, 1.1% active; in the data active means inhibition above about 75%; tested in HMLE shEcad cells
# T cruzi repl: blocks replication of Trypanosoma cruzi | AID 1885 | T. cruzi beta-gal in NIH3T3, luminescence, 90 h | inhibition, % (test concentration not listed) | 300,000 tested, 1.4% active;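 active means mean inhibition across valid replicates above about 55%, limit read from the data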;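 further: signal also drops with host cell toxicity which is not excluded here; 0% = plate median of DMSO wells and 100% = zero luminescence signal; higher percent means less beta-gal luminescence so fewer parasites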
#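 System – NIH/3T3 host cells with β-galactosidase reporter T. cruzi · Doses – single 50 nL compound addition per well in DMSO · Reagent – 5000 T. cruzi trypomastigotes/well · Medium – Low-serum DMEM with 2% FBS · Timing – ≥90 h infection period, 3 h prior cell attachment · Evaluation – parasite load inhibition, % · Technique – GalScreen luminescence, 60 min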
# Mdm2-MdmX conf: human Mdm2/MdmX binding inhibition, confirmed; AID 489028; shares compounds with Mdm2-MdmX inh; inhibition, % at 8 µM; luminescent assay; 10,000 tested, 55% active; in the data active means inhibition above about 40%
# FLuc counter: counter-screen for Mdm2/MdmX inhibitors: full-length luciferase; shares compounds with Mdm2-MdmX inh; SaOS-2 full-length luciferase counterscreen, luminescence; inhibition, % at 8 µM; 6,200 tested, 77% active;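 active means mean inhibition at 8 µM reaching about 37%, which flags the compound as non-specific, limit read from the data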;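 further: p53-null SaOS-2 cells with luciferase driven by a doxycycline-inducible promoter; compound on cells about two nights before reading with doxycycline added after day one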
# Starred values were filed as active, the others as inactive; / = no result given.
SMILES,NALP3 yeast inh,Beta cell apopt,Calb FLC,Mdm2-MdmX inh,CSC inhib,T cruzi repl,Mdm2-MdmX conf,FLuc counter
C=CCN1C(=Nc2ccccc2)SC/C1=C\C(=O)OC,22,2,-14,-2,-2,4,/,/
OC(COCc1ccccc1)CN1CCN(Cc2ccc3c(c2)OCO3)CC1 (centres undefined),12,-2,-33,-16,/,21,/,/
COc1ccc(Cc2nnc(N/N=C/c3ccc(O)cc3)[nH]c2=O)cc1OC,3,99*,5,66*,102*,11,70*,25
NC(=O)c1ccc(N2CCN(c3ccccc3O)CC2)c([N+](=O)[O-])c1,-3,4,2,4,5,11,/,/
Cn1c(C(=O)NCCN2CCN(c3ccccc3F)CC2)cc2c(=O)n(C)c3ccccc3c21,8,2,33,36,-19,16,/,/
CC[C@H](C)[C@@H](CN[C@H](C)CNC)NCCC(c1ccccc1)c1ccccc1,15,-7,-20,99*,22,-4,93*,4
COc1cc(/C=C/c2ccc3cccc(O)c3n2)c(Br)cc1O,-53,39,15,98*,96*,56*,39,29
CC[C@@]1(C(=O)OC)N[C@H](CN(C)S(=O)(=O)c2ccccc2)[C@@H]2C(=O)N(Cc3ccccc3)C(=O)[C@@H]21,-5,-7,/,10,/,/,/,/
COc1ccccc1NC(=O)c1cc2c(CO)cnc(C)c2oc1=Nc1ccc(OC)c(OC)c1,20,36,-3,65*,16,23,35,/
O=S(=O)(c1ccc(-c2cnc(C3CC3)o2)cc1)N1CCN(c2ccccc2)CC1,19,8,-4,59*,-9,10,2,/
C/C(N=Nc1nc2ccccc2s1)=N\Nc1ccccc1O,26,70,-6,56*,85*,1,58*,26
CCn1c(=O)n(CC)c2cc(N3CCCC3)c(NC(=O)c3cc(Cl)ccc3OC)cc21,12,6,-3,64*,30,44,21,/
O=C(NC(=S)Nc1ccc2c(c1)C(=O)c1ccccc1C2=O)c1ccc(F)cc1,18,10,-3,69*,20,-14,-69,/
C=CCN1C(=O)/C(=C2/Sc3ccc(OC)cc3N2C)SC1=Nc1cccc(O)c1,1,-7,-3,67*,-1,-3,29,/
CCCOCc1ccc(O)c2ncccc12,-15,107*,90*,75*,32,57*,56*,28
N#C/C(=N\Nc1cccc(Cl)c1)C(=O)c1ccccc1,44,47,29,71*,41,-8,20,/
CC(=O)Nc1ccc(S(=O)(=O)N2CCCc3ccccc32)cc1,2,15,6,58*,55,0,59*,51*
O=C(Nc1nnc(C2CC2)o1)c1ccc(S(=O)(=O)N2CCCCC2)cc1,5,/,-2,18,39,-25,/,/
CCOC(=O)c1c(C)[nH]c(C(C)=O)c1C,8,-8,-6,17,-13,-25,/,/
CN(CC(=O)Nc1ccc(Cl)c(C(F)(F)F)c1)C(=O)C1CC(=O)N(CCc2ccccc2)C1 (centres undefined),23,/,/,51*,/,/,42*,61*
CN(C)CCn1c2c(c(SCC(=O)Nc3cccc4ccccc34)nc1=O)CCC2,13,-6,3,20,/,27,/,/
N#Cc1ccsc1NC(=O)COC(=O)CCCSc1nc2ccccc2s1,14,-1,7,24,0,-10,/,/
COc1ccc(N2CCN(C(=O)COc3ccc4c(C)c(C)c(=O)oc4c3C)CC2)cc1,4,1,19,53*,-3,-11,20,/
CCOc1ccccc1NC(=O)c1cccc(NC2=NC3CS(=O)(=O)CC3S2)c1 (centres undefined),17,-8,-6,-23,-2,-17,/,/
O=C(Cn1c(=O)n(Cc2ccco2)c(=O)c2c3c(sc21)CCCCC3)Nc1ccccc1,2,-6,6,24,1,-26,/,/
COc1cc(NC(=O)c2ccc(C)cc2)ccc1NC(=O)c1cc2ccccc2o1,4,3,3,57*,1,-10,23,90*
Nc1nonc1-c1noc(-c2ccccc2Br)n1,3,0,-2,-26,-3,8,/,/
COC(=O)c1ccsc1NC(=O)CSc1nnnn1-c1ccccc1SC,15,0,2,-14,-2,6,/,/
Oc1ccccc1/C=N/Nc1cc(N2CCCC2)nc(N2CCCC2)n1,15,16,3,50,-5,57*,30,/
O=C(CNc1cccc2ccccc12)N/N=C/C(Br)=C/c1ccccc1,-5,-9,-11,59*,47,-20,37,47*
